Experimental data: PubChem BioAssay AID504477 (NMMLSC, 2011)
Activity calls are given as the source filed them.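 How the source made its calls: active means compounds whose self-toxic dose exceeds tenfold the dose that restores mitoxantrone killing of resistant cells; inactive means the rest.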

Tested on: Igrov ABCG2 cells + mitoxantrone, trypan blue viability, 3 d
Assay: chemosensitization of ABCG2-expressing resistant cells – Igrove cells, mitoxantrone, trypan blue, SAR set 2, SAR follow-up (AID 504477)
How it was run: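 Technique: trypan blue counts by light microscopy; test system: ABCG2-expressing Igrove cells; quantity: 100,000 cells per mL; doses: test compound concentration series […] 1-100 µM; evaluation: compound level halving cell viability; times: compound exposure 3 days; probe or stimulus: mitoxantrone selective agent at one fixed concentration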

Compound	CC50
COc1cccc(-c2cc3nc(-c4ccco4)cc(N4CCN(C(C)=O)CC4)n3n2)c1	> 100 µM
CC(=O)N1CCN(c2cc(-c3ccco3)nc3cc(-c4cccc(Cl)c4)nn23)CC1	> 100 µM
CC(=O)N1CCN(c2cc(-c3ccco3)nc3cc(-c4ccccc4)nn23)CC1	> 100 µM
COc1ccc(-c2cc3nc(-c4ccco4)cc(N4CCN(C(=O)c5ccoc5)CC4)n3n2)cc1	> 100 µM
O=C(c1ccoc1)N1CCN(c2cc(-c3ccco3)nc3cc(-c4ccco4)nn23)CC1	> 100 µM
COc1ccccc1-c1cc(N2CCN(C(=O)c3ccoc3)CC2)n2nc(-c3ccccc3)cc2n1	> 7.62 µM (inactive)
